This note sets out measurements from ChEMBL document CHEMBL4017544 (J Med Chem, 2017).

The series is described as follows: Drug level in Wistar rat plasma treated with 1-Hydroxyl-2-cyano-3-(4-(methyl-L-glutaminate-N5-yl)-benzyloxy)-12-oxo-oleana-2(3),9(11)-dien-28-oic Acid Methyl Ester assessed as esterase-mediated metabolite formation at 100 uM after 8 hrs by HPLC analysis. The class given is ADME. The method in brief:
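Plasma, and kidney and liver homogenates in PBS, from three Wistar rats; substrate added at 100 μM at 37 °C; metabolite measured by HPLC every 60 min for 8 h; mean ± SD of three experiments.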

`COC(=O)[C@]12CCC(C)(C)C[C@H]1[C@H]1C(=O)C=C3[C@@]4(C)[C@@H](O)C(C#N)=C(OCc5ccc(NC(=O)CC[C@H](N)C(=O)O)cc5)C(C)(C)[C@@H]4CC[C@@]3(C)[C@]1(C)CC2`: the Drug metabolism entry was “Metabolite_Detected”.
